ChEMBL document CHEMBL3098077, “Discovery of novel antitumor dibenzocyclooctatetraene derivatives and related biphenyls as potent inhibitors of NF-κB signaling pathway” (Bioorg Med Chem, 2014)
Each block holds one compound with its values, some of them ahead of it. Activity calls are given as the source filed them. The calls are words filed in the database; no cut-off is given here.

Columns and labels:
A549 = assay: Cytotoxicity against human A549 cells by SRB assay; assay type: functional
Outline: (§1)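 SRB growth assay; GI50 taken as molar concentration giving 50% tumor cell growth inhibition. Paclitaxel run as positive control. KBvin is a P-gp-expressing epidermoid carcinoma of the nasopharynx line.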

[1] = (§2) Inhibition of LPS-induced NF-kappaB activation in mouse RAW264.7 cells treated 30 mins before LPS challenge measured after 6 hrs by luciferase reporter gene assay; assay type: cell-based
Outline: (§3)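 RAW264.7 cells stably carrying an NF-κB-driven firefly luciferase reporter, seeded at 10^4 cells/well and attached overnight. Pretreated 30 min with compound, then stimulated with LPS 1 μg/mL for 6 h; cells lysed and luciferase activity measured. Compounds screened at 10 μM; those above 98% inhibition were tested at serial concentrations for IC50, alongside BAY 11-7082 as positive control.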

[2] = Cytotoxicity against human KBVIN cells by SRB assay; assay type: functional; outline: as §1
DU-145 = assay: Cytotoxicity against human DU145 cells by SRB assay; assay type: functional; outline: as §1
KB = assay: Cytotoxicity against human KB cells by SRB assay; assay type: functional; outline: as §1
RAW264.7 [3] = assay: Inhibition of LPS-induced NF-kappaB activation in mouse RAW264.7 cells at 10 uM treated 30 mins before LPS challenge measured after 6 hrs by luciferase reporter gene assay; assay type: cell-based; outline: as §3
[4] = biological target: Transcription factor p65 (Mus musculus) (UniProt Q04207); assay: Inhibition of LPS-induced NF-kappaB p65 translocation into nucleus in mouse RAW264.7 cells treated 30 mins before LPS challenge measured after 15 mins by Western blot analysis; assay type: cell-based
Transcription factor p65 (Mus musculus), sequence (Q04207 whole entry): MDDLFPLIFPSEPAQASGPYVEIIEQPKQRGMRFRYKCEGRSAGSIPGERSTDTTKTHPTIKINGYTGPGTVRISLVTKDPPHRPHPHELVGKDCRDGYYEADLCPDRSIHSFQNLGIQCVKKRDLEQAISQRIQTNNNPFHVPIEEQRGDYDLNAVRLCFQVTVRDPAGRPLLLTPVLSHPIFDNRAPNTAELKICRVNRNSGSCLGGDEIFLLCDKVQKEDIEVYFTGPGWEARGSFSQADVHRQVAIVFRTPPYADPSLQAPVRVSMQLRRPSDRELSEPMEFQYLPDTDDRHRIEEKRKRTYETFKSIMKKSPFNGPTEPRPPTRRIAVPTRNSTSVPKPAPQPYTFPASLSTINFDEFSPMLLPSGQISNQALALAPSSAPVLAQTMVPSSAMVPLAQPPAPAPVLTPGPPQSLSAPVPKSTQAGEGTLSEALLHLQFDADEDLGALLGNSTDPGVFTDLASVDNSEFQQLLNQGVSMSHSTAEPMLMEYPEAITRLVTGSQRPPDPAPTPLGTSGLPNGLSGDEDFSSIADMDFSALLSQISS
Outline: (§4)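 RAW264.7 cells in dishes, attached overnight, pretreated 30 min with compound (test compound at 2.5, 5, 10 μM; reference inhibitor at 20 μM), then given LPS 1 μg/mL for 15 min. Total protein in RIPA buffer with protease/phosphatase inhibitors, used for IκB-α; nuclear extract used for p65. Western blot: SDS-PAGE, PVDF, primary antibody overnight at 4 °C, peroxidase secondary 1 h at room temperature, chemiluminescence.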

RAW264.7 [5] = assay: Inhibition of NF-kappaB-mediated IkappaBalpha degradation in LPS-induced mouse RAW264.7 cells treated 30 mins before LPS challenge measured after 15 mins by Western blot analysis; assay type: cell-based; outline: as §4
RAW264.7 [6] = assay: as §2; assay type: cell-based; outline: as §3
RAW264.7 [7] = assay: Antinflammatory activity in mouse RAW264.7 cells assessed as inhibition of LPS-induced nitric oxide production at 2.5 uM treated 30 mins before LPS challenge measured after 18 hrs by Griess assay; assay type: functional, cell-based
Outline: (§5)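 RAW264.7 cells seeded in dishes, attached overnight, pretreated 30 min with compound (test compound at 0.6, 1.25 and 2.5 μM; reference inhibitor at 20 μM), then stimulated with LPS 1 μg/mL for 18 h. Medium collected and centrifuged; supernatant nitrite reacted with Griess reagents I and II, absorbance read at 540 nm as measure of NO.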

RAW264.7 [8] = assay: Antinflammatory activity in mouse RAW264.7 cells assessed as inhibition of LPS-induced nitric oxide production at 20 uM treated 30 mins before LPS challenge measured after 18 hrs by Griess assay; assay type: functional, cell-based; outline: as §5
RAW264.7 [9] = assay: Inhibition of LPS-induced NF-kappaB activation in mouse RAW264.7 cells at 20 uM treated 30 mins before LPS challenge measured after 6 hrs by luciferase reporter gene assay; assay type: cell-based

IC50 [1]: 0.9 µM
SMILES: COc1cc(/C=C(\C)[N+](=O)[O-])c(-c2cc3c(cc2/C=C(\C)[N+](=O)[O-])OCO3)c(OC)c1OC
GI50 (A549): 0.87 µM
GI50 [2]: 1.27 µM
GI50 (DU-145): 1.51 µM
GI50 (KB): 0.72 µM

SMILES: COc1cc2c(c(OC)c1OC)-c1cc3c(cc1/C=C(C(=O)O)\C(C(=O)O)=C/2)OCO3
GI50 (A549): > 20 µM
GI50 [2]: > 20 µM
GI50 (DU-145): > 20 µM
GI50 (KB): > 20 µM

IC50 [1]: 1.78 µM
SMILES: COc1cc(/C=C/[N+](=O)[O-])c(-c2ccccc2/C=C/[N+](=O)[O-])c(OC)c1OC
GI50 (A549): 3.07 µM
GI50 [2]: 4.6 µM
GI50 (DU-145): 2.09 µM
GI50 (KB): 2.58 µM

IC50 [1]: 0.81 µM
SMILES: COc1cc(/C=C(\C)[N+](=O)[O-])c(-c2ccccc2/C=C(\C)[N+](=O)[O-])c2c1OCO2
GI50 (A549): 13.9 µM
GI50 [2]: 18.7 µM
GI50 (DU-145): 19.8 µM
GI50 (KB): 18 µM

IC50 [1]: 3.02 µM
SMILES: CCOC(=O)/C(C#N)=C/c1ccccc1-c1c(/C=C(\C#N)C(=O)OCC)cc(OC)c(OC)c1OC
GI50 (A549): 7.02 µM
GI50 [2]: 8.45 µM
GI50 (DU-145): 8.08 µM
GI50 (KB): 6.53 µM

SMILES: COC(=O)C1=C/c2cc(OC)c(OC)cc2-c2c(cc(OC)c(OC)c2OC)/C=C\1C(=O)OC
GI50 (A549): > 20 µM
GI50 [2]: > 20 µM
inhibition (DU-145): inactive
GI50 (KB): > 20 µM

IC50 [1]: 1.72 µM
SMILES: COc1cc(/C=C/[N+](=O)[O-])c(-c2cc3c(cc2/C=C/[N+](=O)[O-])OCO3)c(OC)c1OC
GI50 (A549): 8.95 µM
GI50 [2]: 8.6 µM
GI50 (DU-145): 9.09 µM
GI50 (KB): 5.49 µM

SMILES: COc1cc(C=C(C#N)C#N)c(-c2ccccc2C=C(C#N)C#N)c(OC)c1OC
GI50 (A549): > 40 µM
GI50 [2]: > 40 µM
GI50 (DU-145): > 40 µM
GI50 (KB): > 40 µM

inhibition [4]: Dose-dependent effect
IC50 [1]: 0.52 µM
SMILES: COc1cc2cc3c(=O)[nH]c(=O)c-3cc3cc4c(cc3c2c(OC)c1OC)OCO4
inhibition (RAW264.7 [3]): Active
inhibition (RAW264.7 [5]): Dose-dependent effect
GI50 (A549): 1.38 µM
inhibition (RAW264.7 [6]): Dose-dependent effect
inhibition (RAW264.7 [7]): Active
GI50 [2]: 1.45 µM
GI50 (DU-145): 1.43 µM
GI50 (KB): 1.47 µM

IC50 [1]: 1.61 µM
SMILES: COC(=O)c1cc(OC)c(OC)c(OC)c1-c1ccccc1/C=C(\C)[N+](=O)[O-]
GI50 (A549): 6.2 µM
GI50 [2]: 6.17 µM
GI50 (DU-145): 6.56 µM
GI50 (KB): 6.95 µM

SMILES: CCOC(=O)/C(C#N)=C/c1cc2c(cc1-c1c(/C=C(\C#N)C(=O)OCC)cc(OC)c(OC)c1OC)OCO2
GI50 (A549): > 22 µM
GI50 [2]: > 22 µM
GI50 (DU-145): > 22 µM
GI50 (KB): > 22 µM

SMILES: COC(=O)c1cc(OC)c(OC)c(OC)c1-c1ccccc1C=C(C#N)C#N
GI50 (A549): 42 µM
GI50 [2]: 20.6 µM
GI50 (DU-145): 21.9 µM
GI50 (KB): 36.2 µM

IC50 [1]: 2.16 µM
SMILES: COc1cc(/C=C(\C)[N+](=O)[O-])c(-c2c(/C=C(\C)[N+](=O)[O-])cc(OC)c(OC)c2OC)cc1OC
GI50 (A549): 5.23 µM
GI50 [2]: 7.22 µM
GI50 (DU-145): 6.75 µM
GI50 (KB): 13.5 µM

IC50 [1]: 1.61 µM
SMILES: COc1c2c(cc(/C=C(\C)[N+](=O)[O-])c1-c1ccccc1/C=C(\C)[N+](=O)[O-])OCO2
GI50 (A549): 4.02 µM
GI50 [2]: 12.3 µM
GI50 (DU-145): 5.02 µM
GI50 (KB): 13.1 µM

SMILES: CCOC(=O)/C(C#N)=C/c1ccccc1-c1c(C(=O)OC)cc(OC)c(OC)c1OC
GI50 (A549): > 40 µM
GI50 [2]: > 40 µM
GI50 (DU-145): > 40 µM
GI50 (KB): > 40 µM

IC50 [1]: 4.16 µM
SMILES: COc1cc(C=C(C#N)C#N)c(-c2c(C=C(C#N)C#N)cc(OC)c(OC)c2OC)cc1OC
GI50 (A549): 18 µM
GI50 [2]: 15.9 µM
GI50 (DU-145): 10.1 µM
GI50 (KB): 23.2 µM

IC50 [1]: 0.52 µM
SMILES: COc1cc2cc3c(=O)[nH]c(=O)c-3cc3cc(OC)c(OC)c(OC)c3c2cc1OC
GI50 (A549): 10.1 µM
GI50 [2]: 10.8 µM
GI50 (DU-145): 11.3 µM
GI50 (KB): 10.1 µM

SMILES: CC(=O)O[C@H]1C(=O)[C@@]2(C)[C@H]([C@H](OC(=O)c3ccccc3)[C@]3(O)C[C@H](OC(=O)[C@H](O)[C@@H](NC(=O)c4ccccc4)c4ccccc4)C(C)=C1C3(C)C)[C@]1(OC(C)=O)CO[C@@H]1C[C@@H]2O [PACLITAXEL]
GI50 (A549): 0.0076 µM
GI50 [2]: 1.8 µM
GI50 (DU-145): 0.006 µM
GI50 (KB): 0.008 µM

SMILES: COC(=O)C1=C/c2cc3c(cc2-c2c(cc(OC)c(OC)c2OC)/C=C\1C(=O)OC)OCO3
GI50 (A549): 14.5 µM
GI50 [2]: 15.4 µM
GI50 (KB): 14 µM

SMILES: COc1cc(C=C(C#N)C#N)c(-c2cc3c(cc2C=C(C#N)C#N)OCO3)c(OC)c1OC
GI50 (A549): > 40 µM
GI50 [2]: > 40 µM
GI50 (DU-145): 19.7 µM
GI50 (KB): > 40 µM

IC50 [1]: 1.02 µM
SMILES: COc1cc2cc3c(=O)[nH]c(=O)c-3cc3ccccc3c2c(OC)c1OC
GI50 (A549): 2.31 µM
GI50 [2]: 2.07 µM
GI50 (DU-145): 2.34 µM
GI50 (KB): 2.67 µM

IC50 [1]: 0.75 µM
SMILES: COc1cc(/C=C(/C)[N+](=O)[O-])c(-c2ccccc2/C=C(/C)[N+](=O)[O-])c(OC)c1OC

IC50 [1]: 3.75 µM
SMILES: CCOC(=O)/C(C#N)=C/c1cc(OC)c(OC)cc1-c1c(/C=C(\C#N)C(=O)OCC)cc(OC)c(OC)c1OC
GI50 (A549): 13.8 µM
GI50 [2]: 15.1 µM
GI50 (DU-145): 13.1 µM
GI50 (KB): > 36 µM

IC50 [1]: 1.72 µM
SMILES: Cc1ccc(S(=O)(=O)/C=C/C#N)cc1
inhibition (RAW264.7 [8]): Active
inhibition (RAW264.7 [9]): Active
